Results published in ChEMBL document CHEMBL5344432, “Identification of a Dual Autophagy and REV-ERB Inhibitor with in Vivo Anticancer Efficacy” (J Med Chem, 2024).

Key:
BT-474 = test: Induction of apoptosis in human BT-474 cells assessed as increase in caspase activity after 24 hrs; format: functional, cell-based; conditions: dose 2.5-10 µM
Method in brief: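 BT-474 cells treated at a range of concentrations. Apoptosis read out as caspase activity and as cleaved PARP protein by immunoblot.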

A-375 = test: Antitumor activity against human A-375 cells xenografted in NMRI-Foxn1nu mouse assessed as reduction in tumor weight at 30 mg/kg, ip administered as 3 days on and 2 days off schedule and measured after 15 days; format: functional; design: scale not given: the % may be the effect or the level left; conditions: time 15 day
Method in brief: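 Female NMRI-Foxn1nu mice with subcutaneous A375 flank tumors, grouped by matched tumor volume. Dosing: 30 mg/kg ip or saline, 3 days daily then 2 days off. Tumors measured by digital caliper until day 15. Excised tumors then sized as (W × D × L)/2 and weighed. n = 8; Mann–Whitney two-tailed test for the excised endpoints.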

In the case of `Fc1ccc(C2(NCc3ccc(F)c(CC4CCNCC4)c3)CCCC2)cc1`, the Activity (BT-474) is reported as “Dose-Dependent Effect” and the Activity (A-375) is reported as 56%.
